Assay results collected from several papers.
Lines come from different studies, so protocols differ.
Target: Tyrosine-protein kinase Lyn (LYN, Homo sapiens, UniProt P07948)

Cn1cc(-c2cc(F)cc(N3CCn4c(cc5c4CCCC5)C3=O)c2CO)cc(Nc2ccc(N3CCN(C4COC4)CC3)cn2)c1=O
inhibition (enzyme activity; inhibitor; 0.1 µM): 12%

Cn1cncc1[C@](O)(COc1ccc(C#N)cc1-c1ccc(OC(F)(F)F)cc1)c1ccc(C#N)cc1
remaining binding (cell-free assay; competition with immobilised ligand; 1 µM): 90%

Cc1nn(C)cc1-c1nc2c(N3CCN(Cc4ccc(Cl)cc4)CC3)c(Cl)cnc2[nH]1
remaining binding (binding; competition with immobilised ligand; 1 µM): 86%

Cc1ncc(C)n2nc(/C=C/c3nc(N4CCCC4)cc(N4CCOCC4)n3)nc12
inhibition (enzyme activity; inhibitor; 10 µM): -13%

N#CC1(c2ccccn2)CCN(Cc2cc(C(=O)O)c(=O)n3ccccc23)CC1
remaining binding (cell-free assay; competition with immobilised ligand; 1 µM): 100%

O=c1[nH]c2ccccc2n1C1CCN(Cc2ccc(-c3[nH]c4cc5ncnc5cc4nc3-c3ccccc3)cc2)CC1
remaining activity (enzyme activity; 0.5 µM): 102%

O=C(Nc1cccnn1)N1CCN([C@@H]2CCOc3cc(C(F)(F)F)ccc32)CC1
inhibition (enzyme activity; inhibitor; 20 µM): -4%

CC(C)(C)c1cc(C=C(C#N)C#N)cc(Br)c1O
remaining activity (enzyme activity; inhibitor; 0.5 µM): 74.1%

COc1ncccc1-c1cnn2ccc(N3CCN(C(=O)OC(C)C)CC3)nc12
remaining binding (binding; competition with immobilised ligand; 1 µM): 79%
